According to ChEMBL document CHEMBL4513216, “Probing the Open Global Health Chemical Diversity Library for Multistage-Active Starting Points for Next-Generation Antimalarials” (ACS Infect Dis, 2020):

Assay: Toxicity liver stage against HepG2, at 10uM
Format: cell-based
Parameters: test concentration 10 uM, cell line HepG2-A16-CD81EGFP
Details: human, HepG2-A16-CD81EGFP cells; read-out: INHIBITION
Procedure, shortened: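 Uninfected HepG2-A16-CD81EGFP cells, 3 × 10^3 per well, 1536-well, plated on prespotted compound at 10 μM final, parasite-free screening media added to match infected plates; puromycin 10 μM positive, DMSO 0.5% negative; run in parallel with 48 h PbLuc assay at 37 °C, 5% CO2; viability by CellTiter-Glo luminescence, normalized to controls.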

SMILES	cytotoxicity at 10 µM [%]
COc1cccc(CNC(=O)CCC2=Nc3ccccc3S(=O)(=O)N2)c1	4.19
O=C(Nc1ncc[nH]1)c1cc(-c2cccnc2)n[nH]1	5.69
O=C(CSC1=NS(=O)(=O)c2cc(F)ccc2N1)Nc1ccc(Cl)c(Cl)c1	11.5
COC(=O)CCC(=O)N1CCc2nc(C(=O)N3CCCCC3)sc2CC1	15.4
CCOCC1CN(C(=O)[C@H]2CCCO2)Cc2nnn(CC3CC3)c21 (stereo partly specified)	-1.99
Cc1nc(-c2cnn(C)c2)nc2c1CN(C(=O)c1ccc[nH]1)CC2	13
CCn1nnc2c1C(COCCN(C)C)CN(c1nncs1)C2 (stereo unspecified)	1.52
Cc1ccc(N2CC[C@@H]3[C@@H](CO[C@H]3CNC(=O)c3ccco3)C2)nn1	9.43
Cc1noc([C@@]23CCO[C@@H]2CCN(C(=O)c2cc(C)c(C)s2)C3)n1	8.73
COCCN1C(=O)[C@]2(CC[C@@H]3CN(C(=O)NC(C)C)C[C@@H]32)N=C1C	-57.5
O=S(=O)(C1CC1)N1CCC2(COCc3cnc(NCC4CC4)nc32)C1 (stereo unspecified)	6.38
Cc1ccc2c(c1)C1(CC2)CCN(c2nncs2)CC1	9.43
Cc1nc(NCc2ccccn2)c2c(n1)c(C)nn2C	-1.02
COc1cc2cc(C(=O)NCC(=O)O)n(C)c2c(OC)c1OC	-77.3
COc1ccccc1C(=O)Nc1c(F)c(C(=O)NCCC(C)C)nn1C	-11.1
Cc1nn(C)c2c(NCc3ccc(F)cc3)nc(C3CC3)nc12	0.107
CCc1cc(=O)n(CC(=O)N2CCC(C)CC2)c(-c2ccccc2)n1	10.8
Fc1ccc(Nc2ccc(C3CCN(Cc4ncc[nH]4)CC3)nc2)nc1	-1.85
N#CC1(C(=O)N2CCOC(c3ccc(Cl)cc3)C2)CCCC1 (stereo unspecified)	1.36
CN(C)C(=O)CCC[S+]([O-])Cc1cc(Cl)ccc1Cl (stereo unspecified)	12.5
CN(C)C(=O)CCC[S+]([O-])Cc1ccc(Cl)c(Cl)c1 (stereo unspecified)	12.4

SMILES	cytotoxicity at 10 µM [%]
CC(=O)NCC1CCN(Cc2nc(C3CC3)no2)CC1	-4.12
Cn1cccc(NC(=O)NCCc2cccc(O)c2)c1=O	-43.6
CCc1ncnc(N2CCOCC2C2CC2)c1F (stereo unspecified)	-6.62
CCn1cnnc1CNC(=O)NCC(C(C)C)N1CCOCC1 (stereo unspecified)	13.5
CC(C(N)=O)N(C)Cc1ccccc1C(F)(F)F (stereo unspecified)	-5.54
NC(=O)Nc1ccc(C(=O)NCCn2cccc2)cc1	-1.23
C=C(C)CN1CCC(NC(=O)NCCc2cccc(C(N)=O)c2)CC1	11.4
CCOCC(=O)NC1(c2cccc(Cl)c2)CC1	3
CSc1ccc(CN(C)Cc2noc(C(C)(C)C)n2)cc1	-8.58
Cc1cccc(C2(NC(=O)CCCn3cncn3)CCCC2)c1	15
CN(Cc1nnc(C2CC2)o1)C1CCN(CCc2cccs2)C1 (stereo unspecified)	-2.01
CCOc1ncccc1NC(=O)Nc1c(C)nn(C(C)C)c1C	17.8
CCNC(=O)N1CCC(NC(=O)NCCc2cc(F)cc(F)c2)C1 (stereo unspecified)	-43.4
CC(C)(C)c1nc(CN2CCCC2c2nnc3ccccn23)no1 (stereo unspecified)	-1.99
Cc1ccsc1CNC(=O)c1ccc(N2CCOC2=O)cc1	22.2
Cc1nc(C(=O)N2CC(C)Sc3ccccc32)cs1 (stereo unspecified)	-3.71
NS(=O)(=O)CCNC(=O)c1nnn(-c2ccccc2)c1C1CC1	-12.2
CCc1nc(CCNC(=O)C2CCOC2)sc1C (stereo unspecified)	-20.4
CC(C)(C)c1nc(CN2CCC(c3nc4cc(Cl)ccc4o3)CC2)no1	3.9
CC(C)n1c2ccccc2c2c1cc(C(=O)O)n2C(=O)N(C)C	-94.3
Cc1csc(CN2C[C@@H]3CN(C)CCO[C@@H]3C2)n1	-105

SMILES	cytotoxicity at 10 µM [%]
O=C(CC1CC2(CCNCC2)c2ccccc21)NCC1CC1 (stereo unspecified)	-118
CS(=O)(=O)NC[C@]12COC[C@H]1CN(C(=O)C1CC(F)(F)C1)C2	-95.5
Cc1ccoc1C(=O)N1C[C@@H](OCC2CCOCC2)[C@H]2OCCC[C@H]21	4.11
Cn1cccc1C(=O)N1CCCC2(CCCN2Cc2cccnc2)C1 (stereo unspecified)	2.88
Cc1cc(N2CCC3(CCCN(CCO)C3=O)C2)nc2ccccc12 (stereo unspecified)	3.69
COCCC(=O)N1CCCC(CCC(=O)Nc2ccc(Cl)cc2)C1 (stereo unspecified)	6.48
COc1cccc2c(=O)n(C3CCNCC3)cnc12	-53.4
CCn1ccnc1CN(C)c1cc(N(C)C)ncn1	-42.1
CCCn1ncc(CN(CCN(C)C)Cc2ccsc2)c1C	12.2
CCCN1CCC(CC(=O)N2CC(C)(C)[C@@](C)(O)C2)CC1	2.65
CCNC(=O)C1CCN(Cc2ccc(C(=O)Nc3nnc(C)s3)cc2)C1 (stereo unspecified)	-0.834
CCN1CCCC(C)(C(=O)NCc2nncn2CCc2ccccc2)C1 (stereo unspecified)	-10.2
COc1ccc(CN(C)C2CSCCSC2)c2cccnc12	31.7
COCCC1(C(=O)O)CCCN(Cc2cc3c(cc2C)OCO3)C1 (stereo unspecified)	-2.37
CN1CCN(c2cnn(CCn3cccn3)c(=O)c2)CC1	-47.4
COc1ccc2c(c1)OCC(Cc1ccc(C)nc1N)C2 (stereo unspecified)	-2.57
c1cncc(NCCNC2CSCCSC2)c1	15.8
Cc1cc2c(c(-c3cncc(C(=O)N4CCCC4)n3)c1)OC(CN)C2 (stereo unspecified)	-45.7
Cc1cc(CN(C)Cc2csc(-c3cccs3)n2)n[nH]1	-4.14
COCCN(C)C[C@@H]1CN(C(=O)c2ccc(=O)n(C)c2)C[C@@H]1CO	-11.1
CC(c1ccon1)N(C)C(=O)C1CCN(C(=O)C2CCC2)CC1 (stereo unspecified)	7.13

SMILES	cytotoxicity at 10 µM [%]
Cn1c(-c2cc3n(n2)CCCN(CC(=O)O)C3)nc2ccccc21	2.68
O=C1N(CCC2CCCCC2)CCCC1(O)CNCCc1ccccc1 (stereo unspecified)	-8.92
COc1cccc(-c2nccnc2C2CCN(C(C)=O)CC2)c1	1.47
CCN1CCN(c2ncc(-c3cc(C)no3)c(-c3ccc(C)s3)n2)CC1	2.44
Cc1csc2nc3n(c(=O)c12)CCN(C(=O)c1ccncc1)CC3	-2.65
CN(Cc1cccnc1)C1CCCN(Cc2noc(C3CC3)n2)C1 (stereo unspecified)	-4.95
c1ccc(-n2ncc(CNCC3CCCN3c3cccnn3)n2)cc1 (stereo unspecified)	-6.71
NC(=O)C1CN(C(=O)Nc2ccccc2-c2cccs2)CCO1 (stereo unspecified)	-4.84
CC(C)C(C(=O)N1CCC(Nc2cccnn2)CC1)n1cncn1 (stereo unspecified)	-4.35
N#Cc1ccc(CN2CC3(CCCCN3c3cccnc3)CC2=O)cc1 (stereo unspecified)	0.995
COC1COC2(CCN(Cc3ccc4ccccc4n3)CC2)C1 (stereo unspecified)	5.05
N#Cc1cccc(CN2CC3(CCCCN3c3cccnc3)CC2=O)c1 (stereo unspecified)	-7.27
CS(=O)(=O)N1CCOCC2(CCN(Cc3ccc[nH]3)CC2)C1	-7.02
CS(=O)(=O)N1CCOCC2(CN(Cc3ccc(F)cc3)CCO2)C1 (stereo unspecified)	1.42
c1cncc(-c2ccc3c(c2)CCC32CCN(Cc3nccs3)CC2)c1	36
O=C1CCCN1CC1CN(CC2CCOCC2)Cc2nccn2C1 (stereo unspecified)	1.65
COc1ccc(CN2CCc3ncnc(OC(C)C)c3CC2)cc1	-1.99
O=C(NCCc1ccccc1)N1C[C@@H]2C[C@H](C(=O)N3CCCC3)[C@H](C1)O2	6.95
